Laboratory results from ChEMBL document CHEMBL4477177, “Antituberculosis Activity of a Naturally Occurring Flavonoid, Isorhamnetin” (J Nat Prod, 2016).
≈ marks a conversion by molar mass, not a printed value. Calls of active or inactive are those of the source. No cut-off for these calls is given here.

What was measured:
[1] = Toxicity in mouse at 0.01 to 0.5 mg/kg assessed as change in AST level; assay type: organism-based; details: in vivo
Summary of the method: (§1)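 BALB/c mice, 3 per group, given 0.01, 0.1 or 0.5 mg/kg ip; LPS 10 mg/kg ip 1 h later. Sacrificed at 12 h. Serum AST, ALT and BUN measured on an automated clinical analyser. Mean ± SD.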

[2] = Cytotoxicity against human MRC5 cells assessed as cell survival rate at 316 uM after 24 hrs by MTT assay; assay type: cell-based; details: read-out: Survival
Summary of the method: (§2)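 Cells treated for 24 h with test agent (0–400 μM) or rifampicin (0–16 μM), then MTT assay. Survival taken as A570 of treated cells over A570 of untreated cells, as a percentage. Average of triplicates from three independent experiments.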

MRC5 [3] = test: Antiinflammatory activity against IFN-gamma-stimulated human MRC5 cells assessed as reduction of TNF-alpha production at 10 uM after 24 hrs by ELISA relative to control; assay type: functional; parameters: scale not given: the % may be the effect or the level left
Summary of the method: (§3)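 MRC-5 cells stimulated with IFN-γ and exposed to test agent for 24 h. TNF-α and IL-12 in culture media measured by sandwich ELISA: capture antibody coated overnight at 4 °C, blocking 1 h, sample 2 h at RT, detection antibody 1 h, TMB substrate, stopped with 1 N H2SO4, OD 450 nm. Mean ± SD of at least three independent experiments.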

[4] = Toxicity in mouse at 0.01 to 0.5 mg/kg assessed as irritability; assay type: organism-based; details: in vivo
[5] = biological target: Mitogen-activated protein kinase 3 (Homo sapiens) (UniProt P27361); test: Binding affinity to human ERK1 expressed in Escherichia coli BL21 by fluorescence quenching based spectrofluorometric analysis
Summary of the method: (§4)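 C-terminally His6-tagged ERK1 or p38 MAPK expressed in E. coli and purified. Protein at 10 μM in 50 mM sodium phosphate, 100 mM NaCl, pH 8.0, titrated with ligand to 1:10 protein:ligand. Excitation 290 nm, emission 290–500 nm. Binding constant K derived from fluorescence quenching.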

[6] = Cytotoxicity against mouse NIH/3T3 cells assessed as cell survival rate at 158 uM after 24 hrs by MTT assay; assay type: cell-based, NIH3T3; details: read-out: Survival; summary of the method: as §2
MRC5 [7] = test: Antiinflammatory activity against IFN-gamma-stimulated human MRC5 cells assessed as reduction of IL-12 production at 5 uM after 24 hrs by ELISA relative to control; assay type: functional; parameters: scale not given: the % may be the effect or the level left; summary of the method: as §3
Mus musculus [8] = test: Antiinflammatory activity against LPS-induced BALB/c mouse lung inflammation model assessed as lowering of IL-1beta level at 0.01 to 0.5 mg/kg, ip administered for 1 hr followed by LPS stimulation for 12 hrs relative to vehicle-treated control; assay type: functional, organism-based
Summary of the method: (§5)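 Female BALB/c mice, 6 weeks old, acclimatised 1 week; 6 groups of 3. Test agent (0.01, 0.1 or 0.5 mg/kg) given ip; 1 h later LPS 10 mg/kg ip in PBS. Sacrifice at 12 h. Whole lungs homogenised in NP-40 lysis buffer at 4 °C and centrifuged. Cytokines in supernatant measured by ELISA (OD 450 nm).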

[9] = biological target: T1, MAP kinase p38 (Homo sapiens) (UniProt O15264+Q15759+Q16539+P53778); test: Binding affinity to human C-terminally His-tagged p38 expressed in Escherichia coli BL21 by fluorescence quenching based spectrofluorometric analysis; summary of the method: as §4
Mus musculus [10] = test: Antiinflammatory activity against LPS-induced BALB/c mouse lung inflammation model assessed as lowering of IL-6 level at 0.01 to 0.5 mg/kg, ip administered for 1 hr followed by LPS stimulation for 12 hrs relative to vehicle-treated control; assay type: functional, organism-based; summary of the method: as §5
MRC5 [11] = test: Antiinflammatory activity against IFN-gamma-stimulated human MRC5 cells assessed as reduction of TNF-alpha mRNA level at 20 uM incubated for 3 hrs by RT-PCR analysis relative to control; assay type: functional; parameters: scale not given: the % may be the effect or the level left
Summary of the method: (§6)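 MRC-5 cells cultured in DMEM with 10% FBS at 37 °C, 5% CO2, then stimulated with or without 20 ng/mL IFN-γ in presence or absence of test agent for 3 h. Competitive RT-PCR; targets amplified 25 cycles (annealing 57 °C). Band densitometry expressed relative to β-actin mRNA. Mean ± SD.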

[12] = biological target: Mitogen-activated protein kinase 8/9 (Homo sapiens) (UniProt P45983+P45984); test: Downregulation of JNK1/2 phosphorylation in IFN-gamma-induced human MRC5 cells at 20 uM pretreated for 1 hr followed by IFN-gamma stimulation for 3 hrs by Western blot analysis; assay type: cell-based
Summary of the method: (§7)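 MRC-5 cells pretreated with 20 μM agent for 1 h, then 20 ng/mL IFN-γ for 3 h. Cytoplasmic lysates prepared; 20 μg protein run on 10% SDS-PAGE and transferred to PVDF. Membranes blocked in 5% BSA/TBST and probed overnight at 4 °C with phospho-specific and total MAPK antibodies. β-Actin used as loading control.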

[13] = system: Mycobacterium tuberculosis; test: Antitubercular activity against Mycobacterium tuberculosis H37Rv P887 incubated for 1 to 9 days by inverted microscopic analysis; assay type: functional
Summary of the method: (§8)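 Bacteria immobilised in 0.5% agarose within microfluidic channels of a 96-well chip. Compound (0–632 μM; rifampicin 0–19.4 μM) supplied in Middlebrook 7H9 with 10% OADC and allowed to diffuse in. Incubated at 37 °C; channel boundary imaged by inverted microscopy (40×) at 1, 3, 5, 7 and 9 days. MIC90 taken as lowest concentration giving 90% growth inhibition. Triplicate.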

MRC5 [14] = test: Antiinflammatory activity against IFN-gamma-stimulated human MRC5 cells assessed as reduction of IL-12 production at 10 uM after 24 hrs by ELISA relative to control; assay type: functional; parameters: scale not given: the % may be the effect or the level left; summary of the method: as §3
MRC5 [15] = test: Antiinflammatory activity against IFN-gamma-stimulated human MRC5 cells assessed as reduction of IL-1beta mRNA level at 20 uM incubated for 3 hrs by RT-PCR analysis relative to control; assay type: functional; parameters: scale not given: the % may be the effect or the level left; summary of the method: as §6
[16] = Cytotoxicity against human MRC5 cells assessed as cell survival rate at 158 uM after 24 hrs by MTT assay; assay type: cell-based; details: read-out: Survival; summary of the method: as §2
Mus musculus [17] = test: Antiinflammatory activity against LPS-induced BALB/c mouse lung inflammation model assessed as lowering of IL-12 level at 0.01 to 0.5 mg/kg, ip administered for 1 hr followed by LPS stimulation for 12 hrs relative to vehicle-treated control; assay type: functional, organism-based; summary of the method: as §5
Mus musculus [18] = test: Antiinflammatory activity against LPS-induced BALB/c mouse lung inflammation model assessed as lowering of IFN-gamma level at 0.01 to 0.5 mg/kg, ip administered for 1 hr followed by LPS stimulation for 12 hrs relative to vehicle-treated control; assay type: functional, organism-based; summary of the method: as §5
[19] = Toxicity in mouse at 0.01 to 0.5 mg/kg assessed as weight loss; assay type: organism-based; details: in vivo
[20] = biological target: Mitogen-activated protein kinase; ERK1/ERK2 (Homo sapiens) (UniProt P27361+P28482); test: Downregulation of ERK1/2 phosphorylation in IFN-gamma-induced human MRC5 cells at 20 uM pretreated for 1 hr followed by IFN-gamma stimulation for 3 hrs by Western blot analysis; assay type: cell-based; summary of the method: as §7
MRC5 [21] = test: Antiinflammatory activity against IFN-gamma-stimulated human MRC5 cells assessed as reduction of IL-6 mRNA level at 20 uM incubated for 3 hrs by RT-PCR analysis relative to control; assay type: functional; parameters: scale not given: the % may be the effect or the level left; summary of the method: as §6
MRC5 [22] = test: Antiinflammatory activity against IFN-gamma-stimulated human MRC5 cells assessed as reduction of IL-12 mRNA level at 20 uM incubated for 3 hrs by RT-PCR analysis relative to control; assay type: functional; parameters: scale not given: the % may be the effect or the level left; summary of the method: as §6
[23] = Toxicity in mouse at 0.01 to 0.5 mg/kg assessed as death; assay type: organism-based; details: in vivo
[24] = Cytotoxicity against human HaCaT cells assessed as cell survival rate at 400 uM after 24 hrs by MTT assay; assay type: cell-based; details: read-out: Survival; summary of the method: as §2
[25] = Cytotoxicity against mouse NIH/3T3 cells assessed as cell survival rate at 400 uM after 24 hrs by MTT assay; assay type: cell-based, NIH3T3; details: read-out: Survival; summary of the method: as §2
[26] = Cytotoxicity against mouse NIH/3T3 cells assessed as cell survival rate at 316 uM after 24 hrs by MTT assay; assay type: cell-based, NIH3T3; details: read-out: Survival; summary of the method: as §2
[27] = Cytotoxicity against human HaCaT cells assessed as cell survival rate at 316 uM after 24 hrs by MTT assay; assay type: cell-based; details: read-out: Survival; summary of the method: as §2
[28] = Toxicity in mouse at 0.01 to 0.5 mg/kg assessed as twisting; assay type: organism-based; details: in vivo
[29] = Toxicity in mouse at 0.01 to 0.5 mg/kg assessed as breathing; assay type: organism-based; details: in vivo
[30] = Toxicity in mouse at 0.01 to 0.5 mg/kg assessed as change in ALT level; assay type: organism-based; details: in vivo; summary of the method: as §1
[31] = Cytotoxicity against human HaCaT cells assessed as cell survival rate at 158 uM after 24 hrs by MTT assay; assay type: cell-based; details: read-out: Survival; summary of the method: as §2
[32] = system: Mycobacterium tuberculosis; test: Antitubercular activity against XDR Mycobacterium tuberculosis X24 incubated for 1 to 9 days by inverted microscopic analysis; assay type: functional; summary of the method: as §8
[33] = biological target: T1, MAP kinase p38 (Homo sapiens); test: Downregulation of p38 phosphorylation in IFN-gamma-induced human MRC5 cells at 20 uM pretreated for 1 hr followed by IFN-gamma stimulation for 3 hrs by Western blot analysis; assay type: cell-based; summary of the method: as §7
[34] = system: Mycobacterium tuberculosis; test: Antitubercular activity against Mycobacterium tuberculosis H37Rv P887 at 158 uM incubated for 1 to 9 days by inverted microscopic analysis; assay type: functional; summary of the method: as §8
[35] = system: Mycobacterium tuberculosis; test: Antitubercular activity against MDR Mycobacterium tuberculosis M22 incubated for 1 to 9 days by inverted microscopic analysis; assay type: functional; summary of the method: as §8
MRC5 [36] = test: Antiinflammatory activity against IFN-gamma-stimulated human MRC5 cells assessed as reduction of MMP-1 mRNA level at 20 uM incubated for 3 hrs by RT-PCR analysis relative to control; assay type: functional; parameters: scale not given: the % may be the effect or the level left; summary of the method: as §6
[37] = system: Mycobacterium tuberculosis; test: Antitubercular activity against MDR Mycobacterium tuberculosis X23 incubated for 1 to 9 days by inverted microscopic analysis; assay type: functional
MRC5 [38] = test: Antiinflammatory activity against IFN-gamma-stimulated human MRC5 cells assessed as reduction of TNF-alpha production at 5 uM after 24 hrs by ELISA relative to control; assay type: functional; parameters: scale not given: the % may be the effect or the level left; summary of the method: as §3
[39] = system: Mycobacterium tuberculosis; test: Antitubercular activity against XDR Mycobacterium tuberculosis X59 incubated for 1 to 9 days by inverted microscopic analysis; assay type: functional; summary of the method: as §8
[40] = Lipophilicity, logP of the compound; assay type: physicochemical; details: octanol/water
[41] = Toxicity in mouse at 0.01 to 0.5 mg/kg assessed as change in BUN level; assay type: organism-based; details: in vivo; summary of the method: as §1
[42] = system: Mycobacterium tuberculosis; test: Antitubercular activity against Mycobacterium tuberculosis H37Rv ATCC 27294 incubated for 7 days by resazurin assay; assay type: functional; details: H37Rv ATCC 27294, 168 h

Chain of Mitogen-activated protein kinase; ERK1/ERK2 (Homo sapiens) (P27361 whole entry, looked up): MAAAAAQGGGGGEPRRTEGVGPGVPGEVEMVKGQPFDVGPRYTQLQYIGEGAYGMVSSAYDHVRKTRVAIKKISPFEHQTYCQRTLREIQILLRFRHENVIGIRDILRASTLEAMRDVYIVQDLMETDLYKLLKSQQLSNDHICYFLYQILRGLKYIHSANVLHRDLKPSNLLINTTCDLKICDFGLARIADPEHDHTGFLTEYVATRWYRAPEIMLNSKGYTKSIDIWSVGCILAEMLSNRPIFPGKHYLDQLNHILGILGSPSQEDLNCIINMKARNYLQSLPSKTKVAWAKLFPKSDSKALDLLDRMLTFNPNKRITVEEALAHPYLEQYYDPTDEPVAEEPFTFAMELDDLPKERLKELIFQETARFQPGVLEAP
Chain of Mitogen-activated protein kinase; ERK1/ERK2 (Homo sapiens) (P28482 whole entry, looked up): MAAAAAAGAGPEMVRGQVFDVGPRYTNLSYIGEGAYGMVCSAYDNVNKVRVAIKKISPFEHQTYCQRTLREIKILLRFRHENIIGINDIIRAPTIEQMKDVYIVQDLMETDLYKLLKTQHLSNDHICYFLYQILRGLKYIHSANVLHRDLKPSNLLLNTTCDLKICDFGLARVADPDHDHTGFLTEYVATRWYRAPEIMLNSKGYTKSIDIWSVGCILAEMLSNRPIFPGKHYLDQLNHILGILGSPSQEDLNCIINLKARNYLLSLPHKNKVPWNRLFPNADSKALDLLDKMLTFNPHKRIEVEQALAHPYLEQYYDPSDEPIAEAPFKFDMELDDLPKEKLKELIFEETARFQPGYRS
Chain of Mitogen-activated protein kinase 3 (Homo sapiens) (P27361 whole entry): as the sequence (P27361 whole entry, looked up) above
Chain of Mitogen-activated protein kinase 8/9 (Homo sapiens) (P45983 whole entry, looked up): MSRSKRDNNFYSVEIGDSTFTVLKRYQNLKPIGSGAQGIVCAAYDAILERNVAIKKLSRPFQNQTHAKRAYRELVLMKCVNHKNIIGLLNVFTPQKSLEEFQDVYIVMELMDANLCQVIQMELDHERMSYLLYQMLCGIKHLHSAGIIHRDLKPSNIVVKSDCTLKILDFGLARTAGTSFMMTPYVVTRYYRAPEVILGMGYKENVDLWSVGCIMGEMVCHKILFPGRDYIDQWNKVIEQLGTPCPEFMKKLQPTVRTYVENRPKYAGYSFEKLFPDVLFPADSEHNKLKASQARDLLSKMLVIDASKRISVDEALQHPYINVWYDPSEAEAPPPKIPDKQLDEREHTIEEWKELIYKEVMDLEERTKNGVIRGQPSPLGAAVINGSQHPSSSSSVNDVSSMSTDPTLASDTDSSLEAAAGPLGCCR
Chain of Mitogen-activated protein kinase 8/9 (Homo sapiens) (P45984 whole entry, looked up): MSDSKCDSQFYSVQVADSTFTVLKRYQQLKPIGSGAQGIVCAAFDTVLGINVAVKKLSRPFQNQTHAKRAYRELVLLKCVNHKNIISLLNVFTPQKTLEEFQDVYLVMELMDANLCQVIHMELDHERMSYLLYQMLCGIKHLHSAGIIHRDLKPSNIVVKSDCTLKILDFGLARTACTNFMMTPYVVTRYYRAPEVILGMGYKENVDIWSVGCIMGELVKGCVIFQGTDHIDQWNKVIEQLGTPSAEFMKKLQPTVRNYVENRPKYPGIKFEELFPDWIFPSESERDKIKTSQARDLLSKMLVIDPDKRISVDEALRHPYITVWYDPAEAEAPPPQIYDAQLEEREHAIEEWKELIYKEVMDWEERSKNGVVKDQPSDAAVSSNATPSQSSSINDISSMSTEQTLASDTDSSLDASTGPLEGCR

COc1cc(-c2oc3cc(O)cc(O)c3c(=O)c2O)ccc1O [ISORHAMNETIN]
Activity [1]: Non-Toxic
viability at 24 h, 316 µM [2]: 47%
Activity (MRC5 [3]): 43.75%
Activity [4]: Non-Toxic
K [5]: 4.46 ×10⁶ /M
viability at 24 h, 158 µM [6]: 78%
Activity (MRC5 [7]): 45%
Activity (Mus musculus [8]): Active
K [9]: 7.6 ×10⁶ /M
Activity (Mus musculus [10]): Active
Activity (MRC5 [11]): 56%
Activity [12]: inactive
MIC90 [13]: 158 µM (≈ 50 µg/mL)
Activity (MRC5 [14]): 50%
Activity (MRC5 [15]): 39%
viability at 24 h, 158 µM [16]: 54%
Activity (Mus musculus [17]): Active
Activity (Mus musculus [18]): Active
Activity [19]: Non-Toxic
Activity [20]: Active
Activity (MRC5 [21]): 69%
Activity (MRC5 [22]): 76%
Activity [23]: Non-Toxic
viability at 24 h, 400 µM [24]: 66%
viability at 24 h, 400 µM [25]: 58%
viability at 24 h, 316 µM [26]: 63%
viability at 24 h, 316 µM [27]: 71%
Activity [28]: Non-Toxic
Activity [29]: Non-Toxic
Activity [30]: Non-Toxic
viability at 24 h, 158 µM [31]: 90%
MIC90 [32]: 316 µM (≈ 99.9 µg/mL)
Activity [33]: Active
inhibition at 158 µM [34]: 90%
MIC90 [35]: 316 µM (≈ 99.9 µg/mL)
Activity (MRC5 [36]): 41%
MIC90 [37]: 316 µM (≈ 99.9 µg/mL)
Activity (MRC5 [38]): 37.5%
MIC90 [39]: 316 µM (≈ 99.9 µg/mL)
logP [40]: 1.86
Activity [41]: Non-Toxic

O=c1cc(-c2ccc(O)c(O)c2)oc2cc(O)cc(O)c12 [LUTEOLIN]
MIC [42]: 827 µM (≈ 237 µg/mL)
